Laboratory results: ChEMBL document CHEMBL2321801, “Induction of ABCA1 and ABCG1 expression by the liver X receptor modulator cineole in macrophages” (Bioorg Med Chem Lett, 2013)
pEC50: −log10 of the molar value. Values belong to the compound of their own block, whether it stands above or below them. Calls of active or inactive are those of the source. The rule behind the calls is not given here.

Tests used:
[1] = target: T1, Oxysterols receptor LXR-alpha (Homo sapiens) (UniProt Q13133); experiment: Induction of recruitment of Trap220 peptide to LXRalpha (unknown origin) by TR-FRET LXR-alpha co-activator assay
T1 sequence (whole entry): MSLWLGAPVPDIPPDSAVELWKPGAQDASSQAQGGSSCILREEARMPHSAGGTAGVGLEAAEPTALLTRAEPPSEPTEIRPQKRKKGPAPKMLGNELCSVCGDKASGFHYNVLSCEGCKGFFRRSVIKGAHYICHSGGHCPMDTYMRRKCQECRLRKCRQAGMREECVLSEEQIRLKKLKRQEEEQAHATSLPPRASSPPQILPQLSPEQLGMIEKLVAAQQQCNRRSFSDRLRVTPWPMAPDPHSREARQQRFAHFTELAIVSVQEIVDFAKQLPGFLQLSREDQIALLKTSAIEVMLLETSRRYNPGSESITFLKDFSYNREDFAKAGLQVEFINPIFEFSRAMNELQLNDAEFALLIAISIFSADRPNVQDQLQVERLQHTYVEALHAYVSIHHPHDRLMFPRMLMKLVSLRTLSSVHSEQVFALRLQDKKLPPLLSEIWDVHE
Outline: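 Cell-free LanthaScreen TR-FRET LXR-α co-activator recruitment assay, run per kit instructions, with T0901317 as reference agonist.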

[2] = target: T2, Oxysterols receptor LXR-beta (Homo sapiens, UniProt P55055); experiment: Binding affinity to LXRbeta (unknown origin)
T2 sequence (P55055 whole entry): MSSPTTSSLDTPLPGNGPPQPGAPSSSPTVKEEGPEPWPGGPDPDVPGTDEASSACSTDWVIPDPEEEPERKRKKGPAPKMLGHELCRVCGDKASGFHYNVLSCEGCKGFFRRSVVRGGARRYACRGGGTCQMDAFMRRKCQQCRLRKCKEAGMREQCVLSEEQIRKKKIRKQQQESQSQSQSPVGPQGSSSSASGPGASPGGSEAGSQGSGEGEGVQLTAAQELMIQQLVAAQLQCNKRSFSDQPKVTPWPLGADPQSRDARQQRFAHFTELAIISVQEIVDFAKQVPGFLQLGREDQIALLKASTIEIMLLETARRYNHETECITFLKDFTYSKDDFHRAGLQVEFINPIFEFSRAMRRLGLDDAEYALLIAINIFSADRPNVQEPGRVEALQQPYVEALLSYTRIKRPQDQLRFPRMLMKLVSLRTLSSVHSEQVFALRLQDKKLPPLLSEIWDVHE

[3] = target: T3, Oxysterols receptor LXR-beta (Homo sapiens) (UniProt P55055); experiment: Induction of recruitment of D22 peptide to LXRbeta (unknown origin) by TR-FRET LXR-alpha co-activator assay
T3 sequence (whole entry): T2 sequence (P55055 whole entry)

[4] = tested on: HepG2; experiment: Reduction in lipid accumulation in human HepG2 cells at 1 microM by Oil Red O staining; type: functional, cell-based
[5] = target: T4, Oxysterols receptor LXR-alpha (Homo sapiens, UniProt Q13133); experiment: Binding affinity to LXRalpha (unknown origin)
T4 sequence (Q13133 whole entry): T1 sequence (whole entry)

[6] = target: Oxysterols receptor LXR-beta (Homo sapiens) (UniProt P55055); experiment: Agonist activity at LXRbeta (unknown origin) transfected in human CHO-K1 cells assessed as induction of transactivation at 100 microM by luciferase reporter gene transactivation assay relative to control
[7] = tested on: HepG2; experiment: Downregulation of SCD-1 mRNA expression in human HepG2 cells at 50 to 100 microM by qPCR; type: functional
Outline: (§1)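 Cells were preincubated 24 h in DMEM, then exposed 24 h to 50 or 100 µM (final) at 37 °C in 5% CO2. Vehicle was 1% DMSO, and each treatment was run at least in triplicate. Total RNA was extracted and transcripts were measured by qPCR relative to vehicle control, mean ± SE, n = 3.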

[8] = tested on: RAW264.7; experiment: Induction of cholesterol efflux in mouse RAW264.7 cells assessed as reduction in cellular cholesterol level at 100 microM relative to control; type: functional; parameters: scale not given: the % may be the effect or the level left
[9] = tested on: RAW264.7; experiment: Induction of cholesterol efflux in mouse RAW264.7 cells assessed as reduction in cellular cholesterol level at 100 microM in presence of higher cholesterol relative to control; type: functional; parameters: scale not given: the % may be the effect or the level left
[10] = tested on: RAW264.7; experiment: Induction of cholesterol efflux genes in mouse RAW264.7 cells assessed as increase in LXRbeta protein expression measured at 100 microM by immunoblotting; type: functional, cell-based
Outline: (§2)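 Cells were preincubated 24 h in DMEM, then treated 24 h with 50 or 100 µM alongside a 1% DMSO vehicle. They were lysed in ice-cold Tris-HCl pH 7.4/EDTA/NaCl/0.5% Triton X-100 buffer with protease inhibitors. 30 µg protein was run on 10% SDS-PAGE and transferred to nitrocellulose. Blots were probed with target antibodies, with α-tubulin as reference, n = 3.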

[11] = tested on: RAW264.7; experiment: Induction of cholesterol efflux genes in mouse RAW264.7 cells assessed as increase in LXRalpha protein expression measured at 100 microM by immunoblotting; type: functional, cell-based; outline: as §2
[12] = target: Oxysterols receptor LXR-beta (Homo sapiens) (UniProt P55055); experiment: Agonist activity at LXRbeta (unknown origin) transfected in human CHO-K1 cells assessed as induction of transactivation by luciferase reporter gene transactivation assay relative to control
[13] = tested on: HepG2; experiment: Downregulation of FAS mRNA expression in human HepG2 cells at 50 to 100 microM by qPCR; type: functional; outline: as §1
[14] = tested on: RAW264.7; experiment: Induction of LXR-responsive genes in mouse RAW264.7 cells assessed as increase in ABCA1 protein expression measured at 100 microM by immunoblotting; type: functional, cell-based; outline: as §2
[15] = tested on: RAW264.7; experiment: Induction of cholesterol efflux genes in mouse RAW264.7 cells assessed as increase in LXRbeta mRNA expression measured by qPCR; type: functional, cell-based; outline: as §1
[16] = tested on: RAW264.7; experiment: Induction of LXR-responsive genes in mouse RAW264.7 cells assessed as increase in Abca1 mRNA expression measured at 50 to 100 microM by qPCR
[17] = tested on: RAW264.7; experiment: Induction of cholesterol efflux genes in mouse RAW264.7 cells assessed as increase in LXRbeta mRNA expression measured at 50 microM by qPCR; type: functional; outline: as §1
[18] = target: Oxysterols receptor LXR-beta (Homo sapiens) (UniProt P55055); experiment: Agonist activity at LXRbeta (unknown origin) transfected in human CHO-K1 cells assessed as induction of transactivation at 50 microM by luciferase reporter gene transactivation assay relative to control
[19] = tested on: HepG2; experiment: Downregulation of SREBP-1c mRNA expression in human HepG2 cells at 50 to 100 microM by qPCR; type: functional; outline: as §1
[20] = tested on: RAW264.7; experiment: Induction of cholesterol efflux genes in mouse RAW264.7 cells assessed as increase in LXRalpha mRNA expression measured at 50 to 100 microM by qPCR; type: functional; outline: as §1
[21] = tested on: HepG2; experiment: Downregulation of LXRalpha mRNA expression in human HepG2 cells at 50 to 100 microM by qPCR; type: functional; outline: as §1
[22] = tested on: HepG2; experiment: Reduction in lipid accumulation in human HepG2 cells at 100 microM by Oil Red O staining; type: functional, cell-based
[23] = tested on: RAW264.7; experiment: Induction of cholesterol efflux genes in mouse RAW264.7 cells assessed as increase in LXRbeta mRNA expression measured at 100 microM by qPCR; type: functional; outline: as §1
[24] = target: Oxysterols receptor LXR-beta (Homo sapiens) (UniProt P55055); experiment: Agonist activity at LXRbeta (unknown origin) transfected in human CHO-K1 cells assessed as induction of transactivation at 200 microM by luciferase reporter gene transactivation assay relative to control
[25] = tested on: HepG2; experiment: Downregulation of SREBP-1c protein expression in human HepG2 cells at 50 to 100 microM by immunoblotting; type: functional; outline: as §2
[26] = tested on: HepG2; experiment: Downregulation of FAS protein expression in human HepG2 cells at 50 to 100 microM by immunoblotting; type: functional; outline: as §2
[27] = tested on: HepG2; experiment: Reduction in lipid accumulation in human HepG2 cells at 50 microM by Oil Red O staining; type: functional, cell-based
[28] = tested on: HepG2; experiment: Downregulation of LXRalpha protein expression in human HepG2 cells at 50 to 100 microM by immunoblotting; type: functional; outline: as §2
[29] = target: T1, Oxysterols receptor LXR-alpha (Homo sapiens); experiment: Agonist activity at LXRalpha (unknown origin) transfected in human CHO-K1 cells assessed as induction of transactivation at 50 to 200 microM by luciferase reporter gene transactivation assay relative to control; type: cell-based
Outline: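 CHO-K1 cells in DMEM/F12 with 10% heat-inactivated FBS and 1% penicillin/streptomycin, co-transfected with pGL4.35 GAL4-UAS luciferase reporter, pSV-β-galactosidase and a human LXRα plasmid (pFN26A). After 24 h, cells were treated 24 h with 50, 100 or 200 µM. Firefly luciferase was normalized to β-galactosidase in the same lysate and expressed vs control, mean ± SE, n = 3.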

[30] = tested on: RAW264.7; experiment: Induction of LXR-responsive genes in mouse RAW264.7 cells assessed as increase in Abca1 mRNA expression measured at 50 to 100 microM by qPCR; type: functional, cell-based; outline: as §1

Activity [1]: Dose-dependent effect
pEC50 [2]: 8.00
Activity [3]: Dose-dependent effect
pEC50 [5]: 6.49
Compound: CCN(c1ccc(C(O)(C(F)(F)F)C(F)(F)F)cc1)S(=O)(=O)c1ccccc1
Activity [4]: inactive

fold change (FC) [6]: 2
Activity [1]: inactive
Activity [12]: Dose-dependent effect
fold change (FC) [18]: 1.4
Activity [3]: inactive
fold change (FC) [24]: 2.3
Activity [29]: > 75%
Compound: CC12CCC(CC1)C(C)(C)O2 [EUCALYPTOL]
inhibition (INH) [7]: 30%
Activity [8]: 17%
Activity [9]: 17%
Activity [10]: Active
Activity [11]: Active
inhibition (INH) [13]: 24%
Activity [14]: Active
Activity [15]: Dose-dependent effect
Activity [16]: Active
Activity [17]: 35%
inhibition (INH) [19]: 25%
Activity [20]: 20%
inhibition (INH) [21]: 10%
Activity [22]: Active
Activity [23]: 50%
inhibition (INH) [25]: 25%
inhibition (INH) [26]: 50%
Activity [27]: Active
inhibition (INH) [28]: 40%
Activity [30]: Active
